Laboratory results taken from ChEMBL document CHEMBL4393709, “Structure-guided optimization of 4,6-substituted-1,3,5-triazin-2(1H)-ones as catalytic inhibitors of human DNA topoisomerase IIα” (Eur J Med Chem, 2019).
The source made the active and inactive calls. The rule behind the calls is not given here.

Key:
MCF7 = experiment: Cytotoxicity against human MCF7 cells assessed as reduction in cell viability at 200 uM after 24 hrs by MTS assay; assay type: functional, cell-based
How it was run: (§1)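 Single-concentration screen: exponentially growing HepG2 or MCF-7 cells were exposed to compounds for 24 h, and viability was read by MTS relative to control. DMSO (0.5%) was the solvent control; etoposide was the positive control.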

HepG2 [1] = experiment: Cytotoxicity against human HepG2 cells assessed as reduction in cell viability at 200 uM after 24 hrs by MTS assay; assay type: functional, cell-based; how it was run: as §1
[2] = biological target: DNA topoisomerase 2-beta (Homo sapiens) (UniProt Q02880); experiment: (§2) Inhibition of human topoisomerase-2beta mediated decatenation at […] using kinetoplast DNA as substrate after 30 mins in presence of ATP by ethidium bromide staining-based gel electrophoresis method relative to control; parameters: scale not given: the % may be the effect or the level left
[3] = biological target: DNA topoisomerase 2-beta (Homo sapiens) (UniProt Q02880); experiment: Inhibition of human topoisomerase-2beta mediated decatenation at 125 uM using kinetoplast DNA as substrate after 30 mins in presence of ATP by ethidium bromide staining-based gel electrophoresis method relative to control; parameters: scale not given: the % may be the effect or the level left
How it was run: (§3)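 One U of human topo IIα or IIβ with 200 ng kDNA, 30 min at 37 °C in 50 mM Tris-HCl pH 7.5, 125 mM NaCl, 10 mM MgCl2, 5 mM DTT, 0.5 mM EDTA, 0.1 mg/ml BSA, 1 mM ATP. Compounds (3.9–500 µM, 1% DMSO final) were added before the enzyme. Reactions were stopped with chloroform/isoamyl alcohol, run on a 1% TAE gel and stained with EtBr; inhibition came from band densitometry, in duplicate.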

[4] = biological target: DNA topoisomerase 2-beta (Homo sapiens) (UniProt Q02880); experiment: as §2; parameters: scale not given: the % may be the effect or the level left; remark: listed apart in the source
[5] = biological target: DNA topoisomerase 2-beta (Homo sapiens) (UniProt Q02880); experiment: Inhibition of human topoisomerase-2beta mediated decatenation at 500 uM using kinetoplast DNA as substrate after 30 mins in presence of ATP by ethidium bromide staining-based gel electrophoresis method relative to control; parameters: scale not given: the % may be the effect or the level left; how it was run: as §3
[6] = biological target: T1, DNA topoisomerase 2-alpha (Homo sapiens, UniProt P11388); experiment: Inhibition of human topoisomerase 2alpha using supercoiled pNO1 plasmid as substrate after 30 mins by HTS assay
HepG2 [7] = experiment: Cytotoxicity against human HepG2 cells assessed as reduction in cell viability after 24 hrs by MTT assay; assay type: functional, cell-based; settings: HepG2, 24 h
[8] = biological target: T1, DNA topoisomerase 2-alpha; experiment: Poison activity at human topoisomerase-2alpha assessed as linear DNA formation at 50 uM using supercoiled pBR322 DNA as substrate after 60 mins by ethidium bromide staining based agarose gel electrophoresis method (reference value: 1.77 %); settings: 1 h
[9] = biological target: T1, DNA topoisomerase 2-alpha; experiment: (§4) Poison activity at human topoisomerase-2alpha assessed as linear DNA formation at […] using supercoiled pBR322 DNA as substrate after 60 mins by ethidium bromide staining based agarose gel electrophoresis method (reference value: […]); settings: 1 h
[10] = biological target: T1, DNA topoisomerase 2-alpha; experiment: Inhibition of human topoisomerase-2alpha mediated decatenation at 125 uM using kinetoplast DNA as substrate after 30 mins in presence of ATP by ethidium bromide staining-based gel electrophoresis method relative to control; parameters: scale not given: the % may be the effect or the level left
[11] = biological target: T1, DNA topoisomerase 2-alpha; experiment: Inhibition of human topoisomerase-2alpha mediated decatenation at 500 uM using kinetoplast DNA as substrate after 30 mins in presence of ATP by ethidium bromide staining-based gel electrophoresis method relative to control; parameters: scale not given: the % may be the effect or the level left
[12] = biological target: T1, DNA topoisomerase 2-alpha; experiment: Poison activity at human topoisomerase-2alpha assessed as linear DNA formation at 500 uM using supercoiled pBR322 DNA as substrate after 60 mins by ethidium bromide staining based agarose gel electrophoresis method (reference value: […]); settings: 1 h
[13] = biological target: T1, DNA topoisomerase 2-alpha; experiment: Poison activity at human topoisomerase-2alpha assessed as linear DNA formation using supercoiled pBR322 DNA as substrate after 60 mins by ethidium bromide staining based agarose gel electrophoresis method; settings: 1 h
[14] = biological target: T1, DNA topoisomerase 2-alpha; experiment: as §4; settings: 1 h; remark: listed apart in the source
[15] = biological target: T1, DNA topoisomerase 2-alpha; experiment: Poison activity at human topoisomerase-2alpha assessed as linear DNA formation at 125 uM using supercoiled pBR322 DNA as substrate after 60 mins by ethidium bromide staining based agarose gel electrophoresis method (reference value: […]); settings: 1 h

Sequence of DNA topoisomerase 2-beta (Homo sapiens) (Q02880 whole entry): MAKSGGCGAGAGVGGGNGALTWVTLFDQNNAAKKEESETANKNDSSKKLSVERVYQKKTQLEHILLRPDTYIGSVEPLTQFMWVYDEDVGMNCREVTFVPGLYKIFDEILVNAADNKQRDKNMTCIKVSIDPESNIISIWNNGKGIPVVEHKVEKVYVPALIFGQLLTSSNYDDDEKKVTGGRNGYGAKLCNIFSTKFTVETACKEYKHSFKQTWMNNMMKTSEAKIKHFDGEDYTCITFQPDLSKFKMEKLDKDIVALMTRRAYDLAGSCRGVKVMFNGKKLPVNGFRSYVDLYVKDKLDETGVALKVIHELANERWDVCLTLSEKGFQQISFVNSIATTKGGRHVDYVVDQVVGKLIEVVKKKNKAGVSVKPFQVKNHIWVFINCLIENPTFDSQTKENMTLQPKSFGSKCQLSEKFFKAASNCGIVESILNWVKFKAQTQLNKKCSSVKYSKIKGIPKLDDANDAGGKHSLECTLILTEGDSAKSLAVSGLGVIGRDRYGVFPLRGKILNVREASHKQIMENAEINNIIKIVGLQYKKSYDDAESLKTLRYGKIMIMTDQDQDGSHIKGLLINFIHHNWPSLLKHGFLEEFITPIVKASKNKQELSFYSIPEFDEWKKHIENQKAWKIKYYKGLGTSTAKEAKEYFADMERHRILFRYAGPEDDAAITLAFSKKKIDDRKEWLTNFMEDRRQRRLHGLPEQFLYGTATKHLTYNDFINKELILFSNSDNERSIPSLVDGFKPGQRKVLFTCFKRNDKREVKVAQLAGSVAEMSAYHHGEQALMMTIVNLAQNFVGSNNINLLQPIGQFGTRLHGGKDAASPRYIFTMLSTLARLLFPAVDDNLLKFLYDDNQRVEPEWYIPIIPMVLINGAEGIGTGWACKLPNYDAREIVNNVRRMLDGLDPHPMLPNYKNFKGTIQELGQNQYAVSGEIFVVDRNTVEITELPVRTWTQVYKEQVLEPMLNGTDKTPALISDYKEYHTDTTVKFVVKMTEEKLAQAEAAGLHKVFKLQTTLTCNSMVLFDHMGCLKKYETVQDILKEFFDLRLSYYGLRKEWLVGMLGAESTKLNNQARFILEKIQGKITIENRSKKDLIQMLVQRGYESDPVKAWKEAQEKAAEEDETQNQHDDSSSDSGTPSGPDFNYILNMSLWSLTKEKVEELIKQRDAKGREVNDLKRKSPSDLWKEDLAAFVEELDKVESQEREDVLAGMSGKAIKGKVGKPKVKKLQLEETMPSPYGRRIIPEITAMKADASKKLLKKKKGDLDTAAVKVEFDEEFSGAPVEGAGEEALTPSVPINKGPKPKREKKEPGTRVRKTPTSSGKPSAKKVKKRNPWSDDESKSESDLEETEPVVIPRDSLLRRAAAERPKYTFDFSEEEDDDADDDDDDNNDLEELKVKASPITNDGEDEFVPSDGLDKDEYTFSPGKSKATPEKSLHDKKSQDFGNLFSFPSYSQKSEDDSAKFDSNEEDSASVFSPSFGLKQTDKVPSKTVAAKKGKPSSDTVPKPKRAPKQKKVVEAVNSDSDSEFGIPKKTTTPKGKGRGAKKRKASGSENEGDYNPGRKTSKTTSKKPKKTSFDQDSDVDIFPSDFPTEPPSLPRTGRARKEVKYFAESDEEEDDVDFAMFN
T1 sequence (P11388 whole entry): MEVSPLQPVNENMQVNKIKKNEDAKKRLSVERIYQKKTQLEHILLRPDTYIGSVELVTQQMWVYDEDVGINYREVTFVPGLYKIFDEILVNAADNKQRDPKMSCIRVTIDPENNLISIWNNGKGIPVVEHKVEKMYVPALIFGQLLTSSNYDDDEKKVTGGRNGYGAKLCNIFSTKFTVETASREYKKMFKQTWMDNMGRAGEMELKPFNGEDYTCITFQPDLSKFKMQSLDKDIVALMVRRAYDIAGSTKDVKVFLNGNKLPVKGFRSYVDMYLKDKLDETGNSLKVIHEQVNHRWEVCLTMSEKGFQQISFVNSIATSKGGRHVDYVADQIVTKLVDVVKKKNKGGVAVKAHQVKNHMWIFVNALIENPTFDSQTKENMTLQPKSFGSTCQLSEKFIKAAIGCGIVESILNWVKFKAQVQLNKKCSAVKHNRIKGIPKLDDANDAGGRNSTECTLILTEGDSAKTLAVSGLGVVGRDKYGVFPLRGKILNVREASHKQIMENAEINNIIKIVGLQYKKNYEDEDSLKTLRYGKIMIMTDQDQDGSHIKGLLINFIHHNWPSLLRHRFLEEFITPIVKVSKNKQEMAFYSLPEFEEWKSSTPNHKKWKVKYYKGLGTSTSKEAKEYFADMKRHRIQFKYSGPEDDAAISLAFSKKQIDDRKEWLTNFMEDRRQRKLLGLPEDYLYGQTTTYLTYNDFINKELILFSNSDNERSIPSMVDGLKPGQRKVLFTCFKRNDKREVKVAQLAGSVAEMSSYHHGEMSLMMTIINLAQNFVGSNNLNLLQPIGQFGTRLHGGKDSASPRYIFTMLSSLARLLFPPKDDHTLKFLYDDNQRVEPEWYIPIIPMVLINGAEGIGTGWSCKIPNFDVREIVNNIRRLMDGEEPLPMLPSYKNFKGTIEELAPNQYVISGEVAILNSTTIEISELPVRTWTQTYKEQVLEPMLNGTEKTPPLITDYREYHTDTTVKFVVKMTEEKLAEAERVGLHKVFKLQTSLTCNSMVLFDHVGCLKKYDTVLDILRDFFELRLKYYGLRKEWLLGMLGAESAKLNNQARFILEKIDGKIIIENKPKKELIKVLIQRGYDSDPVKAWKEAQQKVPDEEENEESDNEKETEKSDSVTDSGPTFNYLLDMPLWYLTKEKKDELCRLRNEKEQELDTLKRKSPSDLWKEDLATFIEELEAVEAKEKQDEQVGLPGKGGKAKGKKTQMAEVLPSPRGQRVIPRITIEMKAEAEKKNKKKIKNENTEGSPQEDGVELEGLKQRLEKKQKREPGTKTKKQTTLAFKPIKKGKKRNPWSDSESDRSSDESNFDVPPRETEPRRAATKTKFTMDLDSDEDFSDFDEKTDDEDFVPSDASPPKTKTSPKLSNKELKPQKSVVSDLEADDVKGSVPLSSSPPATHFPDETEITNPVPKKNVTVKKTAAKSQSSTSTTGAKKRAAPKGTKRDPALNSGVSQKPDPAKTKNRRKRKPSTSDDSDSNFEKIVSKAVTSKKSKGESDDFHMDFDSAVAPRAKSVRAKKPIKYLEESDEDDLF

Row | SMILES | Activity (MCF7) | Activity (HepG2 [1]) | further results
1 | O=c1nc(SCc2ccc3nonc3c2)nc(SCc2cccc(Cl)c2)[nH]1 | inactive | inactive | –
2 | CC(C(=O)O)c1ccc(CSc2nc(SCc3ccc(Cl)cc3)[nH]c(=O)n2)cc1 (centres undefined) | inactive | inactive | –
3 | O=c1nc(SCc2c(F)cccc2F)nc(SCc2cccc(Cl)c2)[nH]1 | inactive | inactive | –
4 | O=c1nc(SCc2ccc(CO)cc2)nc(SCc2ccc(Cl)cc2)[nH]1 | inactive | inactive | –
5 | O=c1nc(SCc2c(F)cccc2F)nc(SCc2ccccc2F)[nH]1 | inactive | inactive | –
6 | NC(=O)c1cccc(CSc2nc(SCc3cccc(Cl)c3)[nH]c(=O)n2)c1 | inactive | inactive | –
7 | O=c1nc(SCc2cc(F)cc(C(F)(F)F)c2)nc(SCc2cccc(Cl)c2)[nH]1 | – | – | Activity [2]: 0%; Activity [3]: 0%; Activity [4]: 91.8%; Activity [5]: 0%
8 | CC(C)c1ccc(CSc2nc(SCc3ccc(Cl)cc3)[nH]c(=O)n2)cc1 | inactive | inactive | –
9 | O=c1nc(SCc2cccc(O)c2)nc(SCc2ccccc2F)[nH]1 | inactive | inactive | –
10 | CC(C(=O)O)c1ccc(CSc2nc(SCc3ccccc3F)[nH]c(=O)n2)cc1 (centres undefined) | inactive | inactive | –
11 | O=c1nc(SCc2cc(F)c(F)cc2F)nc(SCc2ccc(Cl)cc2)[nH]1 | inactive | inactive | –
12 | O=C(O)c1cccc(CSc2nc(SCc3ccc(Cl)cc3)[nH]c(=O)n2)c1 | inactive | inactive | –
13 | O=c1nc(SCc2cc(F)cc(C(F)(F)F)c2)nc(SCc2ccccc2F)[nH]1 | inactive | inactive | Activity [2]: 12.5%; Activity [3]: 0%; Activity [4]: 99.4%; Activity [5]: 0%
14 | O=c1nc(SCc2c(F)cccc2F)nc(SCc2ccc(Cl)cc2)[nH]1 | inactive | inactive | –
15 | NC(=O)c1cccc(CSc2nc(SCc3ccc(Cl)cc3)[nH]c(=O)n2)c1 | inactive | inactive | –
16 | CC(C(=O)O)c1ccc(CSc2nc(SCc3cccc(Cl)c3)[nH]c(=O)n2)cc1 (centres undefined) | inactive | inactive | –
17 | NC(=O)c1cccc(CSc2nc(SCc3ccccc3F)[nH]c(=O)n2)c1 | inactive | inactive | –
18 | O=c1nc(SCc2ccccc2)nc(SCc2cccc(Cl)c2)[nH]1 | – | – | IC50 [6]: 57.6 µM
19 | O=c1nc(SCc2ccc(CO)cc2)nc(SCc2cccc(Cl)c2)[nH]1 | inactive | inactive | –
20 | O=c1nc(SCc2cccc(O)c2)nc(SCc2cccc(Cl)c2)[nH]1 | inactive | inactive | –
21 | COc1cc([C@@H]2c3cc4c(cc3[C@@H](O[C@@H]3O[C@@H]5CO[C@@H](C)O[C@H]5[C@H](O)[C@H]3O)[C@H]3COC(=O)[C@H]23)OCO4)cc(OC)c1O [ETOPOSIDE] | – | – | EC50 (HepG2 [7]): 60.5 to 93.4 µM; Activity [8]: 35.56%; Activity [9]: 25.79%; Activity [10]: 4.09%; Activity [11]: 2.27%; Activity [2]: 93.4%; Activity [3]: 23.9%; Activity [12]: 39.98%; Activity [13]: Dose-dependent effect; Activity [14]: 13.72%; Activity [4]: 100%; Activity [15]: 34.79%; Activity [5]: 14.7%
22 | O=c1nc(SCc2ccc(C(F)(F)F)cc2)nc(SCc2ccccc2F)[nH]1 | – | – | Activity [2]: 0%; Activity [3]: 0%; Activity [4]: 98.2%; Activity [5]: 0%
23 | O=c1nc(SCc2cccc(O)c2)nc(SCc2ccc(Cl)cc2)[nH]1 | inactive | inactive | –
24 | O=C(O)c1cccc(CSc2nc(SCc3cccc(Cl)c3)[nH]c(=O)n2)c1 | inactive | inactive | –
25 | O=C(O)c1cccc(CSc2nc(SCc3ccccc3F)[nH]c(=O)n2)c1 | inactive | inactive | –
26 | O=c1nc(SCc2ccc3nonc3c2)nc(SCc2ccccc2F)[nH]1 | inactive | inactive | –
27 | O=c1nc(SCc2cc(F)cc(C(F)(F)F)c2)nc(SCc2ccc(Cl)cc2)[nH]1 | inactive | inactive | –
28 | O=c1nc(SCc2ccc(CO)cc2)nc(SCc2ccccc2F)[nH]1 | inactive | inactive | –
